# Test results taken from PMC3774010 (Cancer research, 2013).
# What was measured:
# Bcl-w = molecular target: T1, Bcl-w (Homo sapiens, UniProt Q92843); experiment: Competition fluorescence polarization assay with Bak BH3 peptide, Bcl-w; format: binding; details: 0.1~500nM
# T1 sequence (Q92843 1-193): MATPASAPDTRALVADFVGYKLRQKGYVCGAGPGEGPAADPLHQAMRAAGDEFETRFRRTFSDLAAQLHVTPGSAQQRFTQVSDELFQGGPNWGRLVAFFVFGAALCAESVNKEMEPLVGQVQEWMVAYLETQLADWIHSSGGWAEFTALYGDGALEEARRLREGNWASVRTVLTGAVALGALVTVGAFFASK
# Nu/Nu nude mice [1] = experiment: In vivo toxicity: body weight, blood analysis, histopathology; details: for platelet reduction compared with ABT-737: 30mg/kg/d i.p. for 14 days
# Method in brief: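 Nu/Nu mice given test compound i.p. daily at various doses (dose-finding: 10–50 mg/kg/d up to 25 days, 6 mice/dose; xenograft mice: 30 mg/kg/d for 14 days). Body weight recorded every other day. Terminal cardiac-puncture blood (250 µL, EDTA) under anaesthesia analyzed for WBC, RBC, platelets, ALT, AST, BUN. Organs examined by H&E histology.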
# Bcl-XL/Bak = Bcl-XL/Bak (Homo sapiens, UniProt Q07817); experiment: Co-immunoprecipitation of Bcl-XL/Bak in H1299 cells; format: cell-based; details: 0.1–5µM, 24 h
# Method in brief: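 H1299 cells treated 24 h with test compound at 0.1–5 µM. Lysates were immunoprecipitated with a Bcl-XL antibody (normal IgG as IP control), and co-precipitated Bak and Bcl-XL were detected by Western blot. Total-lysate Bcl-XL and Bak levels were also blotted.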
# H1299 cells [2] = experiment: SRB cell growth assay, H1299; format: cell-based, human
# Method in brief: (§1)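 Cells seeded at 6×10^3–8×10^3 per well, grown overnight, then exposed 72 h to test compound (0, 0.5, 1, 2, 5, 10, 30 µM). Surviving fraction measured by sulforhodamine B protein staining; IC50 calculated from the dose series. Data given as mean ± S.D.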
# Bak = Bak oligomerization; format: cell-based, human; details: H1299 cells, BMH cross-linking
# Method in brief: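 H1299 cells exposed to increasing test compound concentrations (0.1–5µM) for 24 h. Mitochondria isolated by subcellular fractionation and taken up in PBS (pH7.2) conjugation buffer. BMH and EDTA added to cross-link Bak sulfhydryls, 1 h at room temperature, then DTT quench for 15 min at room temperature. Products resolved by SDS-PAGE and Western blotted with anti-Bak.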
# H1299 cells [3] = experiment: Colony formation assay in Bcl-XL shRNA H1299 cells; format: cell-based, human
# Mcl-1 = Mcl-1 (Homo sapiens, UniProt Q07820); experiment: Competition fluorescence polarization assay with Bak BH3 peptide, Mcl-1; format: binding; details: 0.1~500nM
# [4] = system: H1299 lung cancer xenografts; experiment: H1299 lung cancer xenografts in nude mice; format: in vivo; details: for anti-tumor efficacy compared with ABT-737: 30mg/kg/d i.p. for 14 days
# Cyt c release = experiment: Cytochrome c release from mitochondria in H1299 cells; format: cell-based, human
# Method in brief: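 Test compound given to H1299 cells at increasing concentrations (0.1–5µM) for 24 h. Subcellular fractionation separated mitochondrial and cytosolic fractions. Cytochrome c detected in the fractions by Western blot, with prohibitin as the mitochondrial marker.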
# A549 cells = experiment: SRB cell growth assay, A549; format: cell-based, human; details: A549, 72 h
# Method in brief: as §1
# human Bcl-XL protein = human Bcl-XL protein (Homo sapiens, UniProt Q07817); experiment: Competition fluorescence polarization assay with Bak BH3 peptide, Bcl-XL; format: binding; details: purified Bcl-XL 6nM, Bak BH3 peptide 3nM
# Bfl-1/A1 = molecular target: T2, Bfl-1/A1 (Homo sapiens, UniProt Q16548); experiment: Competition fluorescence polarization assay with Bak BH3 peptide, Bfl-1/A1; format: binding; details: 0.1~500nM
# T2 sequence (Q16548 1-175): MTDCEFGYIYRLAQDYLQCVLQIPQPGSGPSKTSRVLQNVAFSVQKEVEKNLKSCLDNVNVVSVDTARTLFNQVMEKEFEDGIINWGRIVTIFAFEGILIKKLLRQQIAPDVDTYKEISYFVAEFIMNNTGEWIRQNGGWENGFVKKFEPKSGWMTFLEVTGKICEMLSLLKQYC
# [5] = system: A549-P and A549-IRR xenografts; experiment: A549-P and A549-IRR lung cancer xenografts in mice; format: in vivo
# Bcl-XL/Bax = Bcl-XL/Bax (Homo sapiens, UniProt Q07817); experiment: Bcl-XL/Bax complex disruption in cells; format: cell-based
# [6] = system: A549-P and A549-IRR cells; experiment: Cell growth of A549-P and A549-IRR cells; format: cell-based, human; details: colony formation 10 days, SRB 72h
# [7] = system: normal human bronchial epithelial cells (BEAS-2B); experiment: Cytotoxicity in lung cancer cells versus normal bronchial epithelial cells; format: cell-based
# Method in brief: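 Cells were seeded at 6×10^3–8×10^3 per well, grown overnight, then treated 72 h. Surviving fraction read by sulforhodamine B protein-stain assay. BEAS-2B and A549 were kept in DMEM/F-12 with 10% FBS, and H1299 in RPMI 1640 with 5% FBS plus 5% bovine serum. Lung cancer lines received 0, 0.5, 1, 2, 5, 10 or 30µM.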
# Nu/Nu nude mice [8] = experiment: Maximum tolerated dose
# Nu/Nu nude mice [9] = details: mouse, in vivo, ip
# H157 cells = experiment: SRB cell growth assay, H157; format: cell-based, human
# Method in brief: as §1
# Bcl2 = Bcl2 (Homo sapiens, UniProt P10415); experiment: Competition fluorescence polarization assay with Bak BH3 peptide, Bcl2; format: binding; details: 0.1~500nM
# Bcl2, sequence (P10415 whole entry): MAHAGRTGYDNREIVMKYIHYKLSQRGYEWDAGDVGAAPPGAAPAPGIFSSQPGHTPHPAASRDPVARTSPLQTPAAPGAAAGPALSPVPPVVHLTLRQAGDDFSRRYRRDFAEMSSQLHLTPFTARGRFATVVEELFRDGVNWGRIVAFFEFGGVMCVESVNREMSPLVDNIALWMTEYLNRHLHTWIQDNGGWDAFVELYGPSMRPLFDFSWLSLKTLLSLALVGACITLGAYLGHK
# human Bcl-XL protein, sequence (Q07817 whole entry): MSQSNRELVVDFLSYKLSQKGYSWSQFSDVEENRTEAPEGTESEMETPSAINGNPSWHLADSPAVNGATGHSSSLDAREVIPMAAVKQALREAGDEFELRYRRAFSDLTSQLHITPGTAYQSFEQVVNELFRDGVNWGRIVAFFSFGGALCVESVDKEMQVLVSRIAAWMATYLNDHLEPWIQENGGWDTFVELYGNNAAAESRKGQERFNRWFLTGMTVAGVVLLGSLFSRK
# Mcl-1, sequence (Q07820 whole entry): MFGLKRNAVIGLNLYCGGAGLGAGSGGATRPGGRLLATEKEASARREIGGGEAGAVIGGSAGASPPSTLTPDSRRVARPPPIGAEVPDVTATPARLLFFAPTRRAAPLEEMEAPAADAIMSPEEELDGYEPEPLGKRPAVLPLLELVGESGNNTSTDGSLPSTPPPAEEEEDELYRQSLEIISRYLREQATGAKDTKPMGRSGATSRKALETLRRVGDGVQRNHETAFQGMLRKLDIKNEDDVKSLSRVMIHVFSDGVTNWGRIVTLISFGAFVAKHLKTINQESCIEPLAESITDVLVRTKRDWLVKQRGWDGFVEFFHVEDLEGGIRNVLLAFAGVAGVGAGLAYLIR
# Bcl-XL/Bak, sequence (Q07817 whole entry): as the sequence (Q07817 whole entry) above
# Bcl-XL/Bax, sequence (Q07817 whole entry): as above
SMILES,binding affinity with Bcl-w (Bcl-w),platelet reduction compared with ABT-737 (Nu/Nu nude mice [1]),"IC50 (H1299 cells [2]; H1299, 72 h, SRB assay) [nM]",sensitivity of H1299 cells after depletion of endogenous Bcl-XL (H1299 cells [3]),binding affinity with Mcl-1 (Mcl-1),anti-tumor efficacy compared with ABT-737 ([4]; H1299 xenografts),IC50 (A549 cells; SRB assay) [nM],Ki (human Bcl-XL protein) [nM],binding affinity with Bfl-1/A1 (Bfl-1/A1),sensitivity of A549-P and A549-IRR cells [6],cytotoxicity against lung cancer cells compared to normal human bronchial epithelial cells [7],"IC50 (H157 cells; H157, 72 h, SRB assay) [nM]",binding affinity with Bcl2 (Bcl2),also measured
CCOc1ccc(-c2nc3ccc(-c4nc5ccc(N6CCN(C)CC6)cc5[nH]4)cc3[nH]2)cc1 [BXI-72],very low binding affinities,less effect on platelet than ABT-737,490 ± 120,significantly reduced the sensitivity,very low binding affinities,more potent efficacy against human lung cancer than ABT-737,680 ± 80,0.9 ± 0.15,very low binding affinities,remained sensitive,relatively selective cytotoxicity,1870 ± 160,very low binding affinities,"liver histology (Nu/Nu nude mice [1]; 50mg): hepatocellular necrosis; ALT, AST, BUN, WBC and RBC (Nu/Nu nude mice [1]; 10–30mg/kg/d): no significant increases in ALT, AST and BUN or decreases in WBC and RBC; histopathology of normal tissues (Nu/Nu nude mice [1]; 10–30mg/kg/d): no evidence of normal tissue toxicities; body weight (Nu/Nu nude mice [1]; 20–30mg/kg): well tolerated without weight loss; ALT, AST and BUN (Nu/Nu nude mice [1]; 40–50mg/kg/d for two weeks): increases in ALT, AST and BUN; platelets (Nu/Nu nude mice [1]; increased doses of BXI-72, mice): dose-dependent reduction of platelets; Bcl-XL/Bak dissociation (Bcl-XL/Bak): dose-dependent Bcl-XL/Bak dissociation; Bak oligomerization (Bak): facilitated the formation of Bak dimers, trimers and multimers; effect on established lung cancer xenografts ([4]; H1299 xenografts, 10, 20 and 30mg/kg/d i.p. for 14 days): dose-dependent regression; apoptosis in tumor tissues (active caspase 3 IHC) ([4]; H1299 xenografts, 10-30mg/kg/d i.p. 14 days): dose-dependent apoptosis; Cyt c release from mitochondria (Cyt c release): facilitate Cyt c release from mitochondria; effect on tumors derived from A549-P and A549-IRR cells ([5]; 20mg/kg/d ×18): repressed tumors derived from both A549-P and A549-IRR cells; normal tissue toxicities ([5]; A549 xenograft mice, 20mg/kg/d): no significant normal tissue toxicities; Bcl-XL/Bax complexes (Bcl-XL/Bax): disrupts Bcl-XL/Bax complexes; lethality (Nu/Nu nude mice [8]; 50mg/kg/d i.p., six mice, within 10 days): uniformly lethal; death (Nu/Nu nude mice [8]; 10 to 30mg/kg/d i.p., after 25 days of daily administration): no death recorded; maximum tolerated dose (MTD) (Nu/Nu nude mice [9]): 30~40 mg/kg/d"
"CN(C)CC[C@H](CSc1ccccc1)Nc1ccc(S(=O)(=O)NC(=O)c2ccc(N3CCN(Cc4ccccc4-c4ccc(Cl)cc4)CC3)cc2)cc1[N+](=O)[O-] [ABT-737, reference compound]",,,,,,,,,,,,,,"IC50 (H1299 cells [2]; Homo sapiens, NCI-H1299, 72 h): 40500 ± 3560 nM; IC50 (A549 cells; Homo sapiens): 19400 ± 1230 nM; IC50 (H157 cells; Homo sapiens, NCI-H157, 72 h): 27600 ± 1490 nM"
CCOc1ccc2nc3cc(N=Nc4ccc(N)nc4N)ccc3c(N)c2c1 [BXI-61],very low binding affinities,less effect on platelet than ABT-737,1790 ± 120,significantly reduced the sensitivity,very low binding affinities,more potent efficacy against human lung cancer than ABT-737,3170 ± 280,14.8 ± 1.54,very low binding affinities,remained sensitive,relatively selective cytotoxicity,5710 ± 490,very low binding affinities,normal tissue toxicities (Nu/Nu nude mice [1]; 40mg/kg/d): without significant normal tissue toxicities except for a slight decrease in platelets; potency against lung cancer in vivo ([4]; 40mg/kg/d): high potency against lung cancer
